In ChEMBL document CHEMBL1132616, “6-Substituted benzopyrans as potassium channel activators: synthesis, vasodilator properties, and multivariate analysis” (1999):

Columns and labels:
Rattus norvegicus [1] = species on record: Rattus norvegicus; assay: Relaxant potency in rat aorta.; type: functional
Summary of the method: (§1)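 Aortic rings (5 mm wide) were denuded of endothelium, confirmed by the absence of a dilator response to 1 mmol/L acetylcholine. Tracheal strips were cut through the ring opposite the muscle layer. Tissues were mounted in 7-mL baths for isometric force recording. Once contraction was stable, cumulative concentration–effect curves were run. Compounds came from 10^-2 M DMSO stocks diluted in water, with final bath DMSO at most 2%.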

Rattus norvegicus [2] = species on record: Rattus norvegicus; assay: Relaxant potency in rat trachea.; type: functional; summary of the method: as §1

| Structure (SMILES) | Log 1/C (Rattus norvegicus [1]) | Log 1/C (Rattus norvegicus [2]) |
| --- | --- | --- |
| CC1(C)C=C(n2ccccc2=O)c2cc(C(F)(F)F)ccc2O1 | 7.61 | 7.37 |
| CC1(C)C=C(n2ccccc2=O)c2cc(Br)ccc2O1 | 7.84 | 7.53 |
| CC1(C)C=C(n2ccccc2=O)c2cc(-c3ccncc3)ccc2O1 | 6.68 | 6.32 |
| CC1(C)C=C(n2ccccc2=O)c2cc(C(=N)NO)ccc2O1 | 5.99 | 5.51 |
| CC1(C)C=C(n2ccccc2=O)c2cc(C(=O)c3ccccc3C(F)(F)F)ccc2O1 | 6.76 | 5.78 |
| CC1(C)C=C(n2ccccc2=O)c2cc(C(=O)c3ccccc3F)ccc2O1 | 7.08 | 6.34 |
| CCC(=O)c1ccc2c(c1)C(n1ccccc1=O)=CC(C)(C)O2 | 6.63 | 5.85 |
| CC1(C)C=C(n2ccccc2=O)c2cc(OCC(=O)c3ccc(F)cc3)ccc2O1 | 4.63 | 4.77 |
| CC1(C)C=C(n2ccccc2=O)c2cc(OCC(=O)c3ccccc3)ccc2O1 | 5.05 | 4.69 |
| Cc1ccccc1C(=O)c1ccc2c(c1)C(n1ccccc1=O)=CC(C)(C)O2 | 6.83 | 6.25 |
| CC1(C)C=C(n2ccccc2=O)c2cc(OC(=O)Nc3ccccc3F)ccc2O1 | 5.38 | 4.22 |
| CC1(C)C=C(n2ccccc2=O)c2cc(C(=O)c3c(F)cccc3F)ccc2O1 | 6.97 | 5.99 |
| CC1(C)C=C(n2ccccc2=O)c2cc(O)ccc2O1 | 5.44 | 5.31 |
| COc1ccc(C(=O)c2ccc3c(c2)C(n2ccccc2=O)=CC(C)(C)O3)cc1 | 6.15 | 5.72 |
| COc1ccc2c(c1)C(n1ccccc1=O)=CC(C)(C)O2 | 6.55 | 5.99 |
| CC1(C)C=C(n2ccccc2=O)c2cc(OC(=O)Nc3ccccc3C(F)(F)F)ccc2O1 | 5.58 | 5.19 |
| CC1(C)C=C(n2ccccc2=O)c2cc(C(=O)c3ccc(O)cc3)ccc2O1 | 6.65 | 5.87 |

| Structure (SMILES) | Log 1/C (Rattus norvegicus [1]) | Log 1/C (Rattus norvegicus [2]) |
| --- | --- | --- |
| CC1(C)C=C(n2ccccc2=O)c2cc(OC(=O)Nc3ccccc3)ccc2O1 | 5.3 | 4.89 |
| CC1(C)C=C(n2ccccc2=O)c2cc(C(=O)c3cccs3)ccc2O1 | 6.4 | 5.84 |
| CC1(C)C=C(n2ccccc2=O)c2cc(C(=O)c3ccccc3)ccc2O1 | 6.61 | 6.21 |
| CC1(C)C=C(n2ccccc2=O)c2cc(C(=O)c3ccco3)ccc2O1 | 6.49 | 5.92 |
| CC1(C)C=C(n2ccccc2=O)c2cc(C(=O)c3ccccc3[N+](=O)[O-])ccc2O1 | 6.17 | 5.64 |
| CC1(C)C=C(n2ccccc2=O)c2cc(C(=N)S)ccc2O1 | 6.21 | 5.96 |
| CC(=O)c1ccc2c(c1)C(n1ccccc1=O)=CC(C)(C)O2 | 7.37 | 6.65 |
| Cc1ccc(C)n1-c1ccc2c(c1)C(n1ccccc1=O)=CC(C)(C)O2 | 7.27 | 6.78 |
| CC1(C)C=C(n2ccccc2=O)c2cc(C(=O)c3ccc([N+](=O)[O-])cc3)ccc2O1 | 6.2 | 6.09 |
| CC1(C)C=C(n2ccccc2=O)c2ccccc2O1 | 5.43 | 5.05 |
| CC(=O)Oc1ccc2c(c1)C(n1ccccc1=O)=CC(C)(C)O2 | 5.6 | 4.97 |
| CC1(C)C=C(n2ccccc2=O)c2cc(OS(=O)(=O)F)ccc2O1 | 7.95 | 7.22 |
| CC1(C)C=C(n2ccccc2=O)c2cc(C=O)ccc2O1 | 6.91 | 6.14 |
| CC1(C)C=C(n2ccccc2=O)c2cc(OC(=O)Nc3ccc(F)cc3)ccc2O1 | 5.3 | 4.37 |
| CC1(C)C=C(n2ccccc2=O)c2cc(C=C(C#N)C#N)ccc2O1 | 6.95 | 6.3 |
| CC1(C)C=C(n2ccccc2=O)c2cc(OC(=O)Nc3ccc(C(F)(F)F)cc3)ccc2O1 | 5.1 | 4.54 |
| CC1(C)C=C(n2ccccc2=O)c2cc(C#N)ccc2O1 [BIMAKALIM] | 7.67 | 7.1 |
